Results taken from ChEMBL document CHEMBL1148389 (J Med Chem, 2004).
Values after ≈ are worked out from the molar mass of the structure shown. Values joined by “and” are separate entries in the source; they are usually repeats but may differ in a detail not shown here. Equal entries are not always repeated.

Key:
[1] = target: Enoyl-[acyl-carrier-protein] reductase [NADH] FabI (Escherichia coli) (UniProt P0AEK4); experiment: In vitro inhibitory activity against wild-type enoyl-[acyl-carrier-protein] reductase (FabI) of Escherichia coli expressed as K2
Chain of Enoyl-[acyl-carrier-protein] reductase [NADH] FabI (Escherichia coli) (P0AEK4 whole entry, looked up): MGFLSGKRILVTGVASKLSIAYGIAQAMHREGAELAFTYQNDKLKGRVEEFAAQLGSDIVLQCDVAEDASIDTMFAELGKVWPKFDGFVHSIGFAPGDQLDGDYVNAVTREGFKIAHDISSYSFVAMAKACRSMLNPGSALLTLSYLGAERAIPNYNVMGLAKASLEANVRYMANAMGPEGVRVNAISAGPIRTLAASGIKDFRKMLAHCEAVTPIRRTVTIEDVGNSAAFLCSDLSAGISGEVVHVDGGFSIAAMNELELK

[2] = Ionisation constant for the compound; format: physicochemical
In short: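 pKa measured by UV–vis absorbance of the conjugate base in buffers from pH 6.8 to 10.8; DMSO stocks diluted to 0.4–0.5% DMSO. Fraction of A− plotted against pH to obtain pKa.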

[3] = tested on: Escherichia coli; experiment: Minimum inhibitory concentration against Escherichia coli was determined; format: functional
In short: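 Broth microdilution against E. coli BL21(DE3) pLysS in cation-adjusted Mueller–Hinton broth. Stocks in 1 M KOH, diluted via 50 mM Na2CO3 pH 8.5; final 0.01–64 μg/mL.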

[4] = target: Enoyl-[acyl-carrier-protein] reductase [NADH] FabI (Escherichia coli) (UniProt P0AEK4); experiment: In vitro inhibitory activity against wild-type enoyl-[acyl-carrier-protein] reductase (FabI) of Escherichia coli expressed as K1

SMILES | K2 [1] | pKa ([2]; read-out: pKa) | MIC [3] [mg/L] | K1 [4] [µM] | pKa [2]
Cc1ccc(Oc2ccccc2)c(O)c1 | 7.2 nM and 9.7 nM | 9.15 | 1 (≈ 4.99 µM) |  | 
Oc1ccccc1Oc1ccccc1 | 400 nM | 9.12 | 3.7 (≈ 19.9 µM) | 0.5 | 
Oc1cc(F)ccc1Oc1ccccc1 | 42 nM and 240 nM | 8.12 | 0.6 (≈ 2.94 µM) |  | 
Oc1cc(Cl)ccc1Oc1ccc(Cl)cc1Cl [TRICLOSAN] |  | 7.8 | 0.3 (≈ 1.04 µM) |  | 8.4

Continued, in another order:

K2 [1] | pKa ([2]; read-out: pKa) | MIC [3] [mg/L] | K1 [4] [µM] | SMILES | pKa [2]
 | 8.13 | 0.07 (≈ 0.317 µM) | 1.1e-06 | Oc1cc(Cl)ccc1Oc1ccccc1 | 
30000 nM |  | > 40 | 53 | Oc1ccccc1Cc1ccccc1O | 
